# Assay results from ChEMBL document CHEMBL1136272, “Development of a presynaptic 5-HT1A antagonist” (Bioorg Med Chem Lett, 2003).
# Experiments:
# [1] = target: T1, 5-hydroxytryptamine receptor 1A (Rattus norvegicus, UniProt P19327); experiment: Inhibition of the 5-hydroxytryptamine 1A receptor in rat dorsal raphe
# T1 sequence (P19327 whole entry): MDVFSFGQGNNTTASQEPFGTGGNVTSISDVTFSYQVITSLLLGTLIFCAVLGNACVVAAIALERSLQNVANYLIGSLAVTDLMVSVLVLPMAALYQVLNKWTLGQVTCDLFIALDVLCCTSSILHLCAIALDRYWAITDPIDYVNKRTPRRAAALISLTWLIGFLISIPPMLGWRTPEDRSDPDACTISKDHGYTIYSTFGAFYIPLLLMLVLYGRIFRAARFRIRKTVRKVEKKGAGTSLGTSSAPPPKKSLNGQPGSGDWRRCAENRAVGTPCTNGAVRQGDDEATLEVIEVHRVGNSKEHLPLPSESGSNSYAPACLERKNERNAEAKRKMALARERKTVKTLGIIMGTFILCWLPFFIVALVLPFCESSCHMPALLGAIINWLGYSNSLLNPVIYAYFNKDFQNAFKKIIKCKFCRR
# Rattus norvegicus [2] = experiment: In vivo motor activity determined in rat at 0.1 + 1 mg/kg of ip administration; type: functional; settings: route intraperitoneal
# Procedure, shortened: (§1)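 Rat social interaction paradigm with total motor activity counts recorded in the same session. All compounds were given ip, with a saline-treated control group. Combination arms gave a 0.1 mg/kg agent together with a second agent at 1 mg/kg, both ip. Social interaction time (s) and motor counts are reported as mean ± SEM, with significance tested against saline control.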
# Rattus norvegicus [3] = experiment: Social interaction time determined in vivo in rat at 0.1 + 1 mg/kg of ip administration; type: functional; settings: route intraperitoneal; procedure, shortened: as §1
# Rattus norvegicus [4] = experiment: In vivo motor activity determined in rat at 0.1 mg/kg of ip administration; type: functional; settings: route intraperitoneal; procedure, shortened: as §1
# Rattus norvegicus [5] = experiment: Social interaction time determined in vivo rat at 0.1 mg/kg of ip administration; type: functional; settings: route intraperitoneal
# Procedure, shortened: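 Rats dosed i.p. against a saline-treated control group. Social interaction time (s) and total motor activity (counts) were recorded in the same social-interaction session and reported as mean ± SEM, with significance tested against saline control.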
# [6] = target: Serotonin 2 (5-HT2) receptor (Rattus norvegicus, UniProt P30994+P08909+P14842); experiment: Inhibitory concentration required against 5-hydroxytryptamine 2 receptor in rat cortex using [3H]spiperone
# [7] = target: T2, Adrenergic receptor alpha-2 (Rattus norvegicus, UniProt P22086+P19328+P22909); experiment: Inhibitory concentration required against Alpha-2 adrenergic receptor in rat cortex [3H]clonidine
# T2 sequence (P22086 whole entry): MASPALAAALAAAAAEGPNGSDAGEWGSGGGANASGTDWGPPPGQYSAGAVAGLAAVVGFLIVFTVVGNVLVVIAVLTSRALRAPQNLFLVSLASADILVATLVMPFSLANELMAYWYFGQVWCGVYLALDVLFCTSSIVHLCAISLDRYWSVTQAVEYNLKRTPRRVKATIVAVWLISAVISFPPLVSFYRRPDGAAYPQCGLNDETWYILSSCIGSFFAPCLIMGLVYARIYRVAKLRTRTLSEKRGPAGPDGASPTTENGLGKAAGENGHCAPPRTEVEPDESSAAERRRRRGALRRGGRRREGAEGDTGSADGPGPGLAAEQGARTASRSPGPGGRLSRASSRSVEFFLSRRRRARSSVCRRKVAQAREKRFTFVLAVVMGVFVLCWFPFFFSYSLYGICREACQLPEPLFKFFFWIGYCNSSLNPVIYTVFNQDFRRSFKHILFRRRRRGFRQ
# T2 sequence (P19328 whole entry): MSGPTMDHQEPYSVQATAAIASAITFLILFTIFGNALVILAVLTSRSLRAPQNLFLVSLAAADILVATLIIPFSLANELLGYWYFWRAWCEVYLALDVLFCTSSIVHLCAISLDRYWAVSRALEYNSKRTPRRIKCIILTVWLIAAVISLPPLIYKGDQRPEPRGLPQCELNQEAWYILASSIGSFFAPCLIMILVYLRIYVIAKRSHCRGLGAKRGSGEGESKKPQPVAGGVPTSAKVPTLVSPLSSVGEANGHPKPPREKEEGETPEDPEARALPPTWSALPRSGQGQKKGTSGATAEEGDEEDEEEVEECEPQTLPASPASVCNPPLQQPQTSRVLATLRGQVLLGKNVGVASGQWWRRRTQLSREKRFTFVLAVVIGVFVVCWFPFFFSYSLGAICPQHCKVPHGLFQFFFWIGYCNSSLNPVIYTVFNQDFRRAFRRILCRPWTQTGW
# T2 sequence (P22909 whole entry): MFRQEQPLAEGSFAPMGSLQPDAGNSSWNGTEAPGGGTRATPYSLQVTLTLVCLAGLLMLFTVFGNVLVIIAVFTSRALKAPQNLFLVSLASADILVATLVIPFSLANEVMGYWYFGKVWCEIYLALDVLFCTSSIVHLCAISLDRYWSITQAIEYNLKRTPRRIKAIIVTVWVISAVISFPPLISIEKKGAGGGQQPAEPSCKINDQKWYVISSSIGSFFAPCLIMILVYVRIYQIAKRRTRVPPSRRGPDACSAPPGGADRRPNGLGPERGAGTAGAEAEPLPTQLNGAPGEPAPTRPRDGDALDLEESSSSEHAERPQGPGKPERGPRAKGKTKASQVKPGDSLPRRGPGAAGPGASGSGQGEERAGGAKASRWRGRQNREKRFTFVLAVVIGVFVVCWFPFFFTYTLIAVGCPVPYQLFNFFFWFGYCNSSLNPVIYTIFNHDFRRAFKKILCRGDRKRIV
# Rattus norvegicus [8] = experiment: Social interaction time determined in vivo in rat at 1 mg/kg of ip administration; type: functional; settings: route intraperitoneal; procedure, shortened: as §1
# [9] = target: Sodium-dependent serotonin transporter (Rattus norvegicus, UniProt P31652); experiment: Inhibitory concentration required against 5-HT uptake in rat cortex
# [10] = target: 5-hydroxytryptamine receptor 1B (Rattus norvegicus, UniProt P28564); experiment: Inhibitory concentration required against 5-hydroxytryptamine 1B receptor in rat striatum using [3H]5-HT; type: tissue-based
# Rattus norvegicus [11] = experiment: In vivo motor activity determined in rat at 1 mg/kg of ip administration; type: functional; settings: route intraperitoneal; procedure, shortened: as §1
# D(2) dopamine receptor = D(2) dopamine receptor (Rattus norvegicus, UniProt P61169); experiment: Inhibitory concentration required against Dopamine receptor D2 in rat striatum; type: tissue-based
# [12] = target: T3, Adrenergic receptor alpha-1 (Rattus norvegicus, UniProt P15823+P23944+P43140); experiment: Inhibitory concentration required against alpha-1 adrenergic receptor in rat cortex using [3H]-WB- 4101
# T3 sequence (P15823 whole entry): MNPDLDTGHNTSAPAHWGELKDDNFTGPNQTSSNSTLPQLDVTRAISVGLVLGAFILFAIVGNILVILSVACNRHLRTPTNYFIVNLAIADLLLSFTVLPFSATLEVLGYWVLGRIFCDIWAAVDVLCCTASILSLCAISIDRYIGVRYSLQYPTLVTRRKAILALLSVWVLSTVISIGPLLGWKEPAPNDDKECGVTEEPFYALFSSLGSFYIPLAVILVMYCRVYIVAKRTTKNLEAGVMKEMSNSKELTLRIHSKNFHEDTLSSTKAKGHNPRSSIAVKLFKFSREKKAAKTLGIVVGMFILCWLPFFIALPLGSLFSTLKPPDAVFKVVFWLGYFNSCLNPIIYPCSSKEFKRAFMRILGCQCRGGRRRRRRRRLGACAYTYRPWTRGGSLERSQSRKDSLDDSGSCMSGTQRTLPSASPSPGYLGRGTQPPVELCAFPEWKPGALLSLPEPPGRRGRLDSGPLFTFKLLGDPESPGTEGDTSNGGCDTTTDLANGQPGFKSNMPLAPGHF
# T3 sequence (P23944 whole entry): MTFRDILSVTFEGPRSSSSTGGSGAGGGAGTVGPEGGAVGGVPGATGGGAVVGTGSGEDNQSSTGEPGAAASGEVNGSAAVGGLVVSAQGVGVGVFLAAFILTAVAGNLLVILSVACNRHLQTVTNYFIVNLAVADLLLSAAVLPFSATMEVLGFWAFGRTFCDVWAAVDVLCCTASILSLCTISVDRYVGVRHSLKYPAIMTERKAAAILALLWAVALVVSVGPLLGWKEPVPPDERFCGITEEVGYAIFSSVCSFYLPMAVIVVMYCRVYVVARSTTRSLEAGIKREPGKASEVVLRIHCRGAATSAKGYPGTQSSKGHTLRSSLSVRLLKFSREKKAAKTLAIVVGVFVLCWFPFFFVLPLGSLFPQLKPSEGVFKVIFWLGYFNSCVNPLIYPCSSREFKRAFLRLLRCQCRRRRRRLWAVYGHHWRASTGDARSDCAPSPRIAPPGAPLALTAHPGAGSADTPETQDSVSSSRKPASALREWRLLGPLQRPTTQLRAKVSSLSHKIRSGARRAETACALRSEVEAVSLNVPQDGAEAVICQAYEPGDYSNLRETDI
# T3 sequence (P43140 whole entry): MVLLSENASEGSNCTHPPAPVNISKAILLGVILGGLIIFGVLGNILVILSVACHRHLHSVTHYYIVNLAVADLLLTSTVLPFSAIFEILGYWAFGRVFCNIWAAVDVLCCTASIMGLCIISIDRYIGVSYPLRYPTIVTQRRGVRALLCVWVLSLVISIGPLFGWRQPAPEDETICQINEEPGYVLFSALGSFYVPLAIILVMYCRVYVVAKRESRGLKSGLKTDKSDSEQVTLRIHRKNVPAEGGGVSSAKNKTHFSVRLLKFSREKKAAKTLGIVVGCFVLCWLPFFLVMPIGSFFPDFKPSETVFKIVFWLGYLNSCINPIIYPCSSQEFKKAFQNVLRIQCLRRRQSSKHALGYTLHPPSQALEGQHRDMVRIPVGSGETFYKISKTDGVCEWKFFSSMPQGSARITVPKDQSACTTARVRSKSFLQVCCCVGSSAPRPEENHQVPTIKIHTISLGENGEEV
# Sequence of 5-hydroxytryptamine receptor 1B (P28564 whole entry): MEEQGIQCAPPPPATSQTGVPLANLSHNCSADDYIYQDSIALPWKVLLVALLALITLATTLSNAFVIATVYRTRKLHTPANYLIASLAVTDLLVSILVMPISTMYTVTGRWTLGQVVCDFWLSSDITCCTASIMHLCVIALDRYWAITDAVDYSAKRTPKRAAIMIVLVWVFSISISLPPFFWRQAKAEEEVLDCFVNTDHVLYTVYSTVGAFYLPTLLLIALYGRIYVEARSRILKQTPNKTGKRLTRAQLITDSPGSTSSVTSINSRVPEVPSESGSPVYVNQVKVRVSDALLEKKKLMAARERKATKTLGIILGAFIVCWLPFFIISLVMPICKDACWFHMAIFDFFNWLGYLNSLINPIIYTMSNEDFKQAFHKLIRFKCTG
# Sequence of Sodium-dependent serotonin transporter (P31652 whole entry): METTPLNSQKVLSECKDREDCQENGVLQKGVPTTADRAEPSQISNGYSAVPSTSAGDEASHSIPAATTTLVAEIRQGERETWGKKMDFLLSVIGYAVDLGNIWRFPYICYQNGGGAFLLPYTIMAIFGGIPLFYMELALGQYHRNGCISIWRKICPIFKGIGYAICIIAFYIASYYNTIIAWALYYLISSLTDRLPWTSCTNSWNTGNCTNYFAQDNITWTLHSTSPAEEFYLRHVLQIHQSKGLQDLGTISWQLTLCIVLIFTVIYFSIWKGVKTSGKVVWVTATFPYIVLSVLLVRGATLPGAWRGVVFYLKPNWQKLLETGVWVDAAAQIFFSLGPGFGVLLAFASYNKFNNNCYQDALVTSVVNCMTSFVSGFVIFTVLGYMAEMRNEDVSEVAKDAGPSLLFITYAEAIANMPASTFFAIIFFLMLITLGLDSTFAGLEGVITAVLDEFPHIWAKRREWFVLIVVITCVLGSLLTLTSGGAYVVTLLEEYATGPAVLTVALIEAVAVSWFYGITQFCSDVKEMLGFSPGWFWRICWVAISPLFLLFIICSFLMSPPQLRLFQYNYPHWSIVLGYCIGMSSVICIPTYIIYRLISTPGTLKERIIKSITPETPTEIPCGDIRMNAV
# Sequence of D(2) dopamine receptor (P61169 whole entry): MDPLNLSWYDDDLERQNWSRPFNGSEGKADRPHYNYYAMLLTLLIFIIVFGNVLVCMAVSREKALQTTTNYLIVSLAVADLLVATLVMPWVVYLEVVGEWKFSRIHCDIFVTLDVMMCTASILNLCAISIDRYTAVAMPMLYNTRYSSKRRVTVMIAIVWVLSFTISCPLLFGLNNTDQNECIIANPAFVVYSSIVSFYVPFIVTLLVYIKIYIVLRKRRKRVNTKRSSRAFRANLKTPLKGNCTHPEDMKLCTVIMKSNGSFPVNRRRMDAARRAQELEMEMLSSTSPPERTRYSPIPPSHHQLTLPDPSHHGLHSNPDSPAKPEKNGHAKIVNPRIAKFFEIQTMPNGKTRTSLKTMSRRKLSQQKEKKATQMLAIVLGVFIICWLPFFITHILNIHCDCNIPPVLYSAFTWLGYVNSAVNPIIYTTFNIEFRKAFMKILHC
SMILES,IC50 [1] [nM],other results
COc1ccc(CN2CCN(C3CCC(O)(c4ccc5c(c4)OCO5)CC3)CC2)cc1 (stereo not given),380,
COc1cccc(CN2CCN(C3CCC(O)(c4ccc5c(c4)OCO5)CC3)CC2)c1.OC1(c2ccc3c(c2)OCO3)CCC(N2CCN(Cc3ccccc3)CC2)CC1 (stereo not given),,Motor activity (Rattus norvegicus [2]): 5100 Counts; Time (Rattus norvegicus [3]): 53 s
OC1(c2ccc3c(c2)OCO3)CCC(N2CCN(Cc3ccccc3Br)CC2)CC1 (stereo not given),1.2,
OC1(c2ccc3c(c2)OCO3)CCC(N2CCN(Cc3cccc(F)c3F)CC2)CC1 (stereo not given),17,
COc1cccc(CN2CCN(C3CCC(O)(c4ccc5c(c4)OCO5)CC3)CC2)c1.OC(CCCN1CCN(c2ncc(F)cn2)CC1)c1ccc(F)cc1 (stereo not given),,Motor activity (Rattus norvegicus [2]): 5400 Counts; Time (Rattus norvegicus [3]): 49 s
OC1(c2ccc3c(c2)OCO3)CCC(N2CCN(Cc3ccccc3Cl)CC2)CC1 (stereo not given),1.9,
OC1(c2ccc3c(c2)OCO3)CCC(N2CCN(Cc3c(F)cccc3F)CC2)CC1 (stereo not given),110,
COc1ccccc1C1(O)CCC(N2CCN(Cc3ccccc3)CC2)CC1 (stereo not given),60,
COc1ccc(C2(O)CCC(N3CCN(Cc4ccccc4)CC3)CC2)cc1 (stereo not given),50,
OC1(c2ccc3c(c2)OCO3)CCC(N2CCN(Cc3cc(F)ccc3F)CC2)CC1 (stereo not given),2.6,
COc1cccc(CN2CCN(C3CCC(O)(c4ccc5c(c4)OCO5)CC3)CC2)c1.O=C1CC2(CCCC2)CC(=O)N1CCCCN1CCN(c2ncccn2)CC1 (stereo not given),,Motor activity (Rattus norvegicus [2]): 4600 Counts; Time (Rattus norvegicus [3]): 51 s
OC1(c2ccc3c(c2)OCO3)CCC(N2CCN(Cc3ccc(F)cc3)CC2)CC1 (stereo not given),27,
CCOc1cccc(CN2CCN(C3CCC(O)(c4ccc5c(c4)OCO5)CC3)CC2)c1 (stereo not given),6.7,
OC1(c2ccc3c(c2)OCO3)CCC(N2CCN(Cc3ccccc3F)CC2)CC1 (stereo not given),10,
OC1(c2ccccc2)CCC(N2CCN(Cc3ccccc3)CC2)CC1 (stereo not given),460,
OC1(c2ccc3c(c2)OCO3)CCC(N2CCN(Cc3ccccc3I)CC2)CC1 (stereo not given),1.2,

SMILES,IC50 [1] [nM],other results
COc1ccc(F)c(CN2CCN(C3CCC(O)(c4ccc5c(c4)OCO5)CC3)CC2)c1 (stereo not given),0.75,
OC1(c2ccc3c(c2)OCO3)CCC(N2CCN(Cc3cc(F)cc(F)c3)CC2)CC1 (stereo not given),21,
OC1(c2ccc3c(c2)OCO3)CCC(N2CCN(Cc3cccc(F)c3)CC2)CC1 (stereo not given),13,
COc1ccc(C2(O)CCC(N3CCN(Cc4ccccc4)CC3)CC2)cc1OC (stereo not given),140,
OC1(c2ccc3c(c2)OCO3)CCC(N2CCN(Cc3cccc(Cl)c3)CC2)CC1 (stereo not given),6,
COc1cccc(CN2CCN(C3CCC(O)(c4ccc5c(c4)OCO5)CC3)CC2)c1F (stereo not given),19,
OC1(c2ccc3c(c2)OCO3)CCC(N2CCN(Cc3cccc(Br)c3)CC2)CC1 (stereo not given),2.8,
OC(CCCN1CCN(c2ncc(F)cn2)CC1)c1ccc(F)cc1 (stereo not given) [BMY-14802],,Motor activity (Rattus norvegicus [4]): 6800 Counts; Time (Rattus norvegicus [5]): 123 s
OC1(c2ccc3c(c2)OCO3)CCC(N2CCN(Cc3ccc(F)c(F)c3)CC2)CC1 (stereo not given),34,
COc1ccccc1CN1CCN(C2CCC(O)(c3ccc4c(c3)OCO4)CC2)CC1 (stereo not given),43,
OC1(c2ccc3c(c2)OCO3)CCC(N2CCN(Cc3ccc(Cl)cc3)CC2)CC1 (stereo not given),79,
OC1(c2ccc3c(c2)OCO3)CCC(N2CCN(Cc3ccc(F)cc3F)CC2)CC1 (stereo not given),57,
O=C1CC2(CCCC2)CC(=O)N1CCCCN1CCN(c2ncccn2)CC1 [BUSPIRONE],,Motor activity (Rattus norvegicus [4]): 6700 Counts; Time (Rattus norvegicus [5]): 125 s
OC1(c2ccc(F)cc2)CCC(N2CCN(Cc3ccccc3)CC2)CC1 (stereo not given),260,
COc1cccc(CN2CCN(C3CCC(O)(c4ccc5c(c4)OCO5)CC3)CC2)c1 (stereo not given),2.2,IC50 [6]: 28000 nM; IC50 [7]: 1100 nM; Time (Rattus norvegicus [8]): 65 s; IC50 [9]: 3000 nM; IC50 [10]: > 100000 nM; Motor activity (Rattus norvegicus [11]): 5140 Counts; IC50 (D(2) dopamine receptor): 4800 nM; IC50 [12]: 1500 nM
COc1cccc(C2(O)CCC(N3CCN(Cc4ccccc4)CC3)CC2)c1 (stereo not given),50,
